Rows were chosen to be rich in hits. Some 2.9% of all compounds tested hit in one or more screens of this group.
PfG6PD inh: PfG6PD (Plasmodium falciparum) enzyme inhibition | 0.78% of 350,000 active | AID 504690 | PfGluPho enzyme, NADPH resazurin-diaphorase fluorescence | inhibition, % at 20 µM;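 active = inhibition reaching at least a set limit at 20 µM in the primary screen, cut at about 59% in these data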;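 also: 0% = DMSO wells with substrate and 100% = DMSO wells lacking glucose-6-phosphate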
EBNA-1 inhibitor: blocks EBNA-1 binding to DNA; EBNA-1 DNA binding, fluorescence polarization; inhibition, % at 14.8 µM; 0.34% of 300,000 active; in the data active = inhibition above about 28%
ZTA DNA inh: ZTA (EBV) inhibition in EBNA-1 counter-screen | P03206 | ZTA-DNA binding, fluorescence polarization | inhibition, % at 11 µM | 0.15% of 320,000 active | AID 2234; in the data active = inhibition above about 33%
Target sequence (P03206 whole entry, looked up): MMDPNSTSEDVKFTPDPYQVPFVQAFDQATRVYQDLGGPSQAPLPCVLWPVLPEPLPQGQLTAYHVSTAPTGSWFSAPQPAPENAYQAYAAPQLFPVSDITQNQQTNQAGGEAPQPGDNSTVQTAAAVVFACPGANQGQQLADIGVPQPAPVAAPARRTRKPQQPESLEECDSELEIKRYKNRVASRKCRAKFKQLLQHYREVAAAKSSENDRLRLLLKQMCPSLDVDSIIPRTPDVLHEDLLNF
Apaf-1 inh: blocks human Apaf-1 apoptosome activity; inhibition, % at 20 µM; reconstituted apoptosome caspase-3 activity, DEVD-Rh110 fluorescence; 0.71% of 330,000 active; active = inhibition of at least 40% at 20 µM;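 also: plate controls were DMSO wells for no effect and DEVD-CHO caspase inhibitor wells for full effect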
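Material: reconstituted apoptosome with Apaf-1, cytochrome c, caspase-9, procaspase-3, dATP / Buffer or medium: pH 7.5 Hepes buffer with CHAPS, BSA, DTT / Also added: cytochrome c with DEVD-Rh110 / Schedule: compound with Apaf-1, dATP, procaspase-3 30 min, then 50 min reaction, room temperature / Technique: rhodamine 110 fluorescence at Ex 480/Em 540 nm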
UBC13 inh: human UBC13 polyubiquitination inhibition | P61088 | UBC13 polyubiquitin chain formation, TR-FRET | inhibition, % at 20 µM | 0.47% of 330,000 active | AID 485273; in the data active = inhibition above about 45%, passing the limit was not always enough
Target sequence (P61088 whole entry, looked up): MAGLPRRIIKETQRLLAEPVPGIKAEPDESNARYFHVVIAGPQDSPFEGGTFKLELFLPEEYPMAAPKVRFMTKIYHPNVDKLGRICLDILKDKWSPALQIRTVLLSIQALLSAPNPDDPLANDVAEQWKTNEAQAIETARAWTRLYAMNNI
PfM18AAP inh: blocks P. falciparum M18 aspartyl aminopeptidase | recombinant PfM18AAP, H-Glu-NHMec fluorogenic cleavage | inhibition, % at 7.35 µM | 1.2% of 290,000 active | AID 1822;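 active = inhibition above the campaign mean inhibition over all tested compounds plus 3 SD, cut at about 28% in these data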;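 also: 0% = plate median of test compound wells and 100% = 2 mM ZnCl2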
PfGluPho conf: confirmation of Plasmodium falciparum G6PD inhibitors; shares compounds with PfG6PD inh; recombinant PfGluPho, NADPH-diaphorase-resazurin fluorescence; inhibition, % at 20 µM; 34% of 2,400 active;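 active = inhibition of at least 50% at 20 µM in any single replicate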;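 also: 0% = DMSO with substrate and 100% = DMSO lacking glucose-6-phosphate substrate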
Diaph ctr 10uM: inhibits diaphorase or oxidizes, flagging false PfG6PD hits; 39% of 820 active; inhibition, % at 20 µM; shares compounds with PfG6PD inh; diaphorase-coupled resazurin reduction, fluorescence, NADPH 10 uM;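 active = average inhibition reaching 50% or more with the compound at 20 µM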;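 also: resorufin red fluorescence formed as diaphorase reduces resazurin using NADPH; 0% = DMSO with enzyme and 100% = DMSO without enzyme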
Diaph ctr 30uM: inhibits diaphorase or oxidizes, flagging false PfG6PD hits; shares compounds with PfG6PD inh; Diaphorase/resazurin coupled assay, resorufin fluorescence, 30 uM NADPH; inhibition, % at 20 µM; 29% of 820 active;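 active = inhibition averaging 50% or more, tested at 20 µM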;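 also: 0% = DMSO with enzyme and 100% = DMSO wells lacking diaphorase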
The depositor's hits bear a star; / = no result given; + = active, no number.

SMILES	PfG6PD inh	EBNA-1 inhibitor	ZTA DNA inh	Apaf-1 inh	UBC13 inh	PfM18AAP inh	PfGluPho conf	others
CC(C)c1ccc(N=C2N=C(N)c3ccccc32)cc1	59*	10	1	-12	5	-6	30
CN(C)c1ccc(C(=O)OCc2ccccc2)cc1	0	6	-7	18	6	-8	/
CC(C)C(NC(=O)c1c(F)cccc1F)C(=O)N1CCN(S(=O)(=O)c2ccc(F)cc2)CC1 (stereo unspecified)	3	/	11	4	4	/	/
COc1ccc(NC(=O)Nc2ccccc2F)cc1	0	12	-2	-14	-1	2	/
Cc1cc(C)nc(SCC(=O)N/N=C/c2cccc([N+](=O)[O-])c2)n1	93*	7	-1	-3	0	2	30
CC(=O)Nc1ccc2sn(-c3ccccc3)c(=O)c2c1	126*	/	/	/	/	/	105*	Diaph ctr 10uM=-12;Diaph ctr 30uM=11
CCc1ccc(NC(=O)CSc2nc3ccccc3c(=O)n2CCCC(=O)NCCCN2CCOCC2)cc1	-3	-14	1	3	17	-13	/
CCOC(=O)c1c(OCC)[nH]c2c1cc(O)c1ccccc12	69*	-4	10	28	-6	-1	49*	Diaph ctr 10uM=21;Diaph ctr 30uM=25
O=[N+]([O-])c1cc(Cl)ccc1Sc1cccc2cccnc12	129*	-3	17	-6	4	-13	90*	Diaph ctr 10uM=88*;Diaph ctr 30uM=82*
C#CCOCCOCCOCCNc1nc(N2CCN(C(=O)Cn3cc(CCCCN)nn3)CC2)nc(N2CCN(C(=O)[C@H](C)n3cc(CCC(=O)O)nn3)CC2)n1	-12	/	/	/	/	/	/
O=C(N/N=C/c1ccc(N2CCOCC2)o1)c1cccc([N+](=O)[O-])c1	70*	0	-18	11	-11	23	-21
C=CCOc1ccccc1/C=N/NC(=O)Cc1ccc(C)cc1	3	-1	-8	22	-3	2	/
Cc1c(C(=O)Nc2nnc(C(F)(F)F)s2)oc2ccccc12	104*	2	-1	5	-1	/	71*	Diaph ctr 10uM=83*;Diaph ctr 30uM=68*
CC1(C)CC(=O)C=C(c2cccc(OC(=O)c3ccc(-c4ccccc4)cc3)c2)C1=O	14	/	/	/	/	/	/
CC(C)[C@H]1C(=O)Nc2ccccc2N1C(=O)N[C@@H](Cc1ccccc1)C(=O)N[C@H](C(=O)O)c1ccccc1	-14	-5	-5	-1	-9	-1	/
CCC(=C(c1ccc(O)cc1)c1ccc(OCCN(C)C)cc1)c1ccccc1	-14	/	/	/	/	/	/
COc1ccc(C)cc1Nc1nc(-c2c[nH]c3ccccc23)cs1	60*	-14	-18	25	-26	0	-8
O=C(N[C@H]1C/C=C\C[C@H](CC(=O)N(CCO)Cc2ccccc2)C(=O)N[C@H](Cc2c[nH]c3ccccc23)COC1=O)OCC1c2ccccc2-c2ccccc21	8	/	/	24	-7	/	/
O=C1CCCC(=O)N1c1ccc(F)cc1	-2	-3	-11	-5	4	-9	/
OCCC1CN(Cc2cnc(-c3ccc(Cl)cc3)nc2)CCN1C1CCCC1 (stereo unspecified)	-11	0	9	-18	6	-3	/
Cc1ccc(/C=C/C(=O)N2CC(C)CC(C)C2)o1 (stereo unspecified)	72*	1	-7	1	-4	-55	29
COCCNC(=O)CSc1nc2cc(OC)c(OC)cc2c(=O)n1CCC1=CCCCC1	-4	/	/	/	/	2	/
COc1ccc(C(=O)Nc2nc3cc4c(cc3s2)OCCO4)c(OC)c1	10	-5	14	-17	15	-6	/
Cc1cc(C)c(C)c(C(=O)COC(=O)CNC(=O)CNC(=O)c2ccco2)c1C	-17	-5	12	6	2	9	/
CC(Oc1cccc(F)c1)C(=O)Nc1ccc(N2CCOCC2)cc1 (stereo unspecified)	-2	/	-15	0	-10	/	/
SMILES	PfG6PD inh	EBNA-1 inhibitor	ZTA DNA inh	Apaf-1 inh	UBC13 inh	PfM18AAP inh	PfGluPho conf	others
Cc1cc2c(c(C)c1CCO)C(=O)[C@H](C)C2	0	/	/	-14	6	/	/
O=C(NC(=S)Nc1ccc(-c2ccc(CO)o2)cc1)c1cccs1	81*	-9	8	9	-6	4	5
O=C(CNc1ccc2ccccc2c1)N/N=C/C=C/c1cccc([N+](=O)[O-])c1	17	0	17	2	-6	0	/
Cc1ccc(-c2nc3ccc(C(=O)O)cc3nc2-c2ccc(C)cc2)cc1	0	4	-12	31	19	7	/
CC1CCc2[nH]c3ccc(C(=O)N(C)CC(=O)Nc4ccccc4C(F)(F)F)cc3c2C1 (stereo unspecified)	110*	-7	0	18	1	/	63*	Diaph ctr 10uM=53*;Diaph ctr 30uM=34
Cc1c(/C=C/C(=O)c2ccc(C(C)C)cc2)cnn1C	68*	0	-13	10	0	0	42
Cc1ccsc1/C=N/NC(=O)CSCc1ccc(Cl)cc1	114*	-6	1	11	4	0	65*	Diaph ctr 10uM=78*;Diaph ctr 30uM=58*
COc1ccc(-n2nnnc2SC(C)C(=O)NC2CCCC2)cc1 (stereo unspecified)	-3	/	-7	3	-1	/	/
COc1ccc(-n2sc3ccccc3c2=O)cc1	125*	/	/	/	/	/	109*	Diaph ctr 10uM=-26;Diaph ctr 30uM=-12
O=S(=O)(Oc1ccccc1/C=N/n1cnnc1)c1ccccc1	96*	-6	-20	13	-17	7	81*	Diaph ctr 10uM=81*;Diaph ctr 30uM=63*
COC(=O)c1c(-c2cccnc2)csc1NC(=O)c1cc(C)on1	62*	3	-5	13	6	18	16
Fc1ccc(NC(=S)Nc2ccccc2Cl)cc1	-4	1	12	-8	6	4	/
Cc1cc(O)c(C(C)C)cc1N=Cc1ccccc1O	103*	10	-3	36	-2	8	46
Cc1ccc(C)c(NC(=S)N2CCN(c3cccc(C(F)(F)F)c3)CC2)c1	4	-2	-5	7	-6	-5	/
Cc1cccc(C(=O)Nc2sc3c(c2C(=O)O)CCCC3)c1	80*	-4	18	5	3	-8	53*	Diaph ctr 10uM=47;Diaph ctr 30uM=29
CC(=O)Nc1ccc(NC(=O)c2cc(=O)c3ccc(C)cc3o2)cc1	-1	5	19	1	-5	5	/
COc1ccccc1-n1nnnc1SCC(=O)NCC1(N2CCOCC2)CCCCC1	10	/	0	1	-2	/	/
Cc1ccc(NC(=S)N(Cc2cccc(Br)c2)CC2CCC(C(=O)O)CC2)cc1Cl (stereo unspecified)	-9	-11	-18	10	-28	-5	/
CN(C)S(=O)(=O)c1cccc(C(=O)N2CCc3ccccc32)c1	-1	-5	-5	-6	-8	4	/
CN(C)c1ccc(C=Nc2ccc(N(C)C)cc2)cc1	66*	+	+	39	-27	22	47
COc1ccc([C@H]2C(C#N)=C([S-])N[C@](C)(O)[C@@H]2[n+]2ccccc2)cc1	69*	/	/	/	/	11	38

Compound activity from PubChem BioAssay.
